Results from ChEMBL document CHEMBL2406962, “Adenosine Dioxolane Nucleoside Phosphoramidates as Antiviral Agents for Human Immunodeficiency and Hepatitis B Viruses” (ACS Med Chem Lett, 2013).
pEC50: −log10 of the molar value.

Assays:
[1] = system: CCRF-CEM; experiment: Cytotoxicity against human CEM cells after 2 to 4 days by MTT assay; assay type: cell-based
Summary of the method: (§1)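 Cytotoxicity in human PBM cells, Vero (African green monkey kidney epithelial) cells and CEM (human T-cell-derived line) cells, with compounds tested up to 100 μM.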

[2] = system: Vero; experiment: Cytotoxicity against African green monkey Vero cells after 2 to 4 days by MTT assay; assay type: cell-based; conditions: chlorocebus sabaeus; summary of the method: as §1
[3] = system: PBMC; experiment: Cytotoxicity against human PBMC after 2 to 4 days by MTT assay; assay type: cell-based; summary of the method: as §1
[4] = system: Human immunodeficiency virus 1; experiment: Antiviral activity against Human immunodeficiency virus 1 LAI infected in PHA-stimulated human PBMC; assay type: functional, organism-based
[5] = system: Hepatitis B virus; experiment: Antiviral activity against Hepatitis B virus infected in human HepAD38 cells after 5 days; assay type: functional, organism-based; conditions: HePAD38, 120 h
[6] = system: HepG2; experiment: Cytotoxicity against human HepG2 cells after 2 to 4 days by neutral red dye uptake assay; assay type: cell-based
[7] = system: Huh-7; experiment: Cytotoxicity against human HuH7 cells after 2 to 4 days by MTT assay; assay type: cell-based
[8] = system: PBMC; experiment: Drug metabolism in human PBMC assessed as dioxolane-A triphosphate level measured per 10^6 cells at 50 uM after 4 hrs by LC-MS/MS analysis; assay type: ADME, cell-based; set-up: unit: pmol/10^6 cells
[9] = system: PBMC; experiment: Drug metabolism in human PBMC assessed as 6-cyclopropylamino purine dioxolane triphosphate level measured per 10^6 cells at 50 uM after 4 hrs by LC-MS/MS analysis; assay type: ADME, cell-based
[10] = in vivo; conditions: mouse

Row | Compound | CC50 [1] | CC50 [2] | CC50 [3] | pEC50 [4] | pEC50 [5] | CC50 [6] | CC50 [7] | Drug metabolism [8] | Drug metabolism [9] | LD50 [10]
1 | OC[C@@H]1OC[C@H](n2cnc3c(NC4CC4)ncnc32)O1 | > 100 µM | > 100 µM | > 100 µM | 4.04 | < 5.00 | > 100 µM | > 100 µM |  |  | 
2 | CCOC(=O)[C@H](C)NP(=O)(OC[C@@H]1OC[C@H](n2cnc3c(NC4CC4)ncnc32)O1)Oc1ccccc1 (stereo partly drawn) | > 100 µM | > 100 µM | > 100 µM | 7.07 | 6.10 | > 100 µM | > 100 µM | 0.11 pmol | 0.13 pmol | 
3 | CCOC(=O)CCc1ccccc1OP(=O)(N[C@@H](C)C(=O)OCC)OC[C@@H]1OC[C@H](n2cnc3c(NC4CC4)ncnc32)O1 (stereo partly drawn) | > 100 µM | > 100 µM | > 100 µM | 6.11 | < 5.00 | > 100 µM | 65 µM | 0.14 pmol | 0.19 pmol | 
4 | CC(C)OC(=O)CCc1ccccc1OP(=O)(N[C@@H](C)C(=O)OC(C)C)OC[C@@H]1OC[C@H](n2cnc3c(NC4CC4)ncnc32)O1 (stereo partly drawn) | 84 µM | > 100 µM | > 100 µM | 4.96 | < 5.00 | > 100 µM | 57 µM |  |  | 
5 | COc1ncnc2c1ncn2[C@H]1CO[C@@H](COP(=O)(N[C@@H](C)C(=O)OC(C)C)Oc2ccccc2CCC(=O)OC(C)C)O1 (stereo partly drawn) | > 100 µM | > 100 µM | > 100 µM | 5.15 | < 5.00 | > 100 µM | 52 µM |  |  | 
6 | CCOC(=O)[C@H](C)NP(=O)(OC[C@@H]1OC[C@H](n2cnc3c(N)ncnc32)O1)Oc1ccccc1 (stereo partly drawn) | 18 µM | 80 µM | 2 µM | 9.25 | 7.52 | > 100 µM | 7.3 µM | 200 pmol |  | 
7 | CCOC(=O)CCc1ccccc1OP(=O)(N[C@@H](C)C(=O)OCC)OC[C@@H]1OC[C@H](n2cnc3c(N)ncnc32)O1 (stereo partly drawn) | 53 µM | 36 µM | 12 µM | 8.48 | 6.52 | > 100 µM | 12 µM | 90 pmol |  | 
8 | CCOC(=O)[C@H](C)NP(=O)(OC[C@@H]1OC[C@H](n2cnc3c(OC)ncnc32)O1)Oc1ccccc1 (stereo partly drawn) | > 100 µM | > 100 µM | > 100 µM | 6.47 | < 5.00 | > 100 µM | 80 µM |  |  | 
9 | CCOC(=O)CCc1ccccc1OP(=O)(N[C@@H](C)C(=O)OCC)OC[C@@H]1OC[C@H](n2cnc3c(OC)ncnc32)O1 (stereo partly drawn) | > 100 µM | 93 µM | > 100 µM | 6.38 | < 5.00 | > 100 µM | 80 µM |  |  | 
10 | Nc1ncnc2c1ncn2[C@H]1CO[C@@H](CO)O1 |  |  |  |  |  |  |  | 0.18 pmol |  | 
11 | Nc1nc(N)c2ncn([C@H]3CO[C@@H](CO)O3)c2n1 [AMDOXOVIR] | > 100 µM | > 100 µM | > 100 µM | 6.40 | < 5.05 | > 100 µM | > 100 µM |  |  | 
12 | Oc1ccccc1 [PHENOL] |  |  |  |  |  |  |  |  |  | 270 mg/kg
